Source: ChEMBL document CHEMBL1649261, “Pharmacodynamic profile of tigecycline against methicillin-resistant Staphylococcus aureus in an experimental pneumonia model” (Antimicrob Agents Chemother, 2009)
Values after ≈ are worked out from the molar mass of the structure shown.

Columns and labels:
[1] = tested on: Staphylococcus aureus; experiment: Antibacterial activity against methicillin-susceptible Staphylococcus aureus ATCC 29213 by microdilution method; format: functional
Method in brief: (§1)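 Tigecycline MIC measured in triplicate by broth microdilution following CLSI guidelines. Isolates were stored at −80°C in skim milk and subcultured twice on blood agar before testing.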

[2] = tested on: Staphylococcus aureus; experiment: Antibacterial activity against community-acquired methicillin-resistant Staphylococcus aureus 144 by microdilution method; format: functional; method in brief: as §1
[3] = tested on: Staphylococcus aureus; experiment: Antibacterial activity against community-acquired methicillin-resistant Staphylococcus aureus 156 by microdilution method; format: functional; method in brief: as §1
[4] = tested on: Staphylococcus aureus; experiment: Antibacterial activity against community-acquired methicillin-resistant Staphylococcus aureus 147 by microdilution method; format: functional; method in brief: as §1
[5] = tested on: Staphylococcus aureus; experiment: Antibacterial activity against hospital-acquired methicillin-resistant Staphylococcus aureus 56 by microdilution method; format: functional; method in brief: as §1
[6] = tested on: Staphylococcus aureus; experiment: Antibacterial activity against hospital-acquired methicillin-resistant Staphylococcus aureus 152 by microdilution method; format: functional; method in brief: as §1
[7] = Cmax in BALB/c mouse infected with Staphylococcus aureus at 6.25 mg/kg, sc administered as single dose; format: ADME, organism-based; set-up: dose 6.25 mg/kg, route subcutaneous; details: in vivo
Method in brief: (§2)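 Neutropenic BALB/c mice (cyclophosphamide ip 250 and 100 mg/kg, days −4 and −1) with S. aureus pneumonia from oral instillation of 0.05 ml of a 3% mucin suspension received a single 0.2-ml sc dose in normal saline. Serum was taken at 0.25, 0.5, 1, 1.5, 2, 4, 6 and 8 h, six mice per time point. Drug was measured by validated HPLC.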

[8] = Cmax in BALB/c mouse infected with Staphylococcus aureus at 12.5 mg/kg, sc administered as single dose; format: ADME, organism-based; set-up: dose 12.5 mg/kg, route subcutaneous; details: in vivo; method in brief: as §2
[9] = Cmax in BALB/c mouse infected with Staphylococcus aureus at 25 mg/kg, sc administered as single dose; format: ADME, organism-based; set-up: dose 25 mg/kg, route subcutaneous; details: in vivo; method in brief: as §2
[10] = Cmax in BALB/c mouse infected with Staphylococcus aureus at 50 mg/kg, sc administered as single dose; format: ADME, organism-based; set-up: dose 50 mg/kg, route subcutaneous; details: in vivo; method in brief: as §2
[11] = Tmax in BALB/c mouse infected with Staphylococcus aureus at 6.25 mg/kg, sc administered as single dose; format: ADME, organism-based; set-up: dose 6.25 mg/kg, route subcutaneous; details: in vivo; method in brief: as §2
[12] = Tmax in BALB/c mouse infected with Staphylococcus aureus at 12.5 mg/kg, sc administered as single dose; format: ADME, organism-based; set-up: dose 12.5 mg/kg, route subcutaneous; details: in vivo; method in brief: as §2
[13] = Tmax in BALB/c mouse infected with Staphylococcus aureus at 25 mg/kg, sc administered as single dose; format: ADME, organism-based; set-up: dose 25 mg/kg, route subcutaneous; details: in vivo; method in brief: as §2
[14] = Tmax in BALB/c mouse infected with Staphylococcus aureus at 50 mg/kg, sc administered as single dose; format: ADME, organism-based; set-up: dose 50 mg/kg, route subcutaneous; details: in vivo; method in brief: as §2
[15] = AUC (0 to 24 hrs) in BALB/c mouse infected with Staphylococcus aureus at 6.25 mg/kg, sc administered as single dose; format: ADME, organism-based; set-up: time < 24 hr, dose 6.25 mg/kg, route subcutaneous; details: plasma; method in brief: as §2
[16] = AUC (0 to 24 hrs) in BALB/c mouse infected with Staphylococcus aureus at 12.5 mg/kg, sc administered as single dose; format: ADME, organism-based; set-up: time < 24 hr, dose 12.5 mg/kg, route subcutaneous; details: plasma; method in brief: as §2
[17] = AUC (0 to 24 hrs) in BALB/c mouse infected with Staphylococcus aureus at 25 mg/kg, sc administered as single dose; format: ADME, organism-based; set-up: time < 24 hr, dose 25 mg/kg, route subcutaneous; details: plasma; method in brief: as §2
[18] = AUC (0 to 24 hrs) in BALB/c mouse infected with Staphylococcus aureus at 50 mg/kg, sc administered as single dose; format: ADME, organism-based; set-up: time < 24 hr, dose 50 mg/kg, route subcutaneous; details: plasma; method in brief: as §2
[19] = Half life in BALB/c mouse infected with Staphylococcus aureus at 6.25 mg/kg, sc administered as single dose; format: ADME, organism-based; set-up: dose 6.25 mg/kg, route subcutaneous; details: in vivo; method in brief: as §2
[20] = Half life in BALB/c mouse infected with Staphylococcus aureus at 12.5 mg/kg, sc administered as single dose; format: ADME, organism-based; set-up: dose 12.5 mg/kg, route subcutaneous; details: in vivo; method in brief: as §2
[21] = Half life in BALB/c mouse infected with Staphylococcus aureus at 25 mg/kg, sc administered as single dose; format: ADME, organism-based; set-up: dose 25 mg/kg, route subcutaneous; details: in vivo; method in brief: as §2
[22] = Half life in BALB/c mouse infected with Staphylococcus aureus at 50 mg/kg, sc administered as single dose; format: ADME, organism-based; set-up: dose 50 mg/kg, route subcutaneous; details: in vivo; method in brief: as §2
[23] = tested on: Mus musculus; experiment: Volume of distribution in BALB/c mouse infected with Staphylococcus aureus at 6.25 mg/kg, sc administered as single dose; format: ADME, organism-based; set-up: dose 6.25 mg/kg, route subcutaneous; details: in vivo; method in brief: as §2
[24] = tested on: Mus musculus; experiment: Volume of distribution in BALB/c mouse infected with Staphylococcus aureus at 12.5 mg/kg, sc administered as single dose; format: ADME, organism-based; set-up: dose 12.5 mg/kg, route subcutaneous; details: in vivo; method in brief: as §2
[25] = tested on: Mus musculus; experiment: Volume of distribution in BALB/c mouse infected with Staphylococcus aureus at 25 mg/kg, sc administered as single dose; format: ADME, organism-based; set-up: dose 25 mg/kg, route subcutaneous; details: in vivo; method in brief: as §2
[26] = tested on: Mus musculus; experiment: Volume of distribution in BALB/c mouse infected with Staphylococcus aureus at 50 mg/kg, sc administered as single dose; format: ADME, organism-based; set-up: dose 50 mg/kg, route subcutaneous; details: in vivo; method in brief: as §2
[27] = Protein binding in Staphylococcus aureus-infected BALB/c mouse serum at 6.25 mg/kg, sc administered as single dose; format: ADME, organism-based; set-up: dose 6.25 mg/kg, route subcutaneous; details: read-out: PB (converted)
Method in brief: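 Ultrafiltration was run in triplicate with 30,000-MW cutoff devices. Drug was diluted into fresh mouse serum to final 1.5, 3, 6 and 15 μg/ml, held at 37°C for 10 min with shaking, and centrifuged at 1,000 × g for 45 min at 10°C. Binding was calculated as (S − SUF)/S × 100 for each concentration, each matched to a dose by its peak serum level.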

**Q.** For `CN(C)c1cc(NC(=O)CNC(C)(C)C)c(O)c2c1C[C@H]1C[C@H]3[C@H](N(C)C)C(O)=C(C(N)=O)C(=O)[C@@]3(O)C(O)=C1C2=O` [TIGECYCLINE], which MIC [1] is on record?
**A.** 0.25 µg/mL (≈ 0.427 µM)

**Q.** And the MIC [2]?
**A.** 0.25 µg/mL (≈ 0.427 µM)

**Q.** What about the MIC [3] of the same molecule?
**A.** 0.125 µg/mL (≈ 0.213 µM)

**Q.** What about the MIC [4] of the same molecule?
**A.** 0.25 µg/mL (≈ 0.427 µM)

**Q.** And the MIC [5]?
**A.** 0.5 µg/mL (≈ 0.854 µM)

**Q.** And the MIC [6]?
**A.** 0.25 µg/mL (≈ 0.427 µM)

**Q.** And the Cmax [7]?
**A.** 1570 ng/mL

**Q.** And the Cmax [8]?
**A.** 3090 ng/mL

**Q.** And the Cmax [9]?
**A.** 5990 ng/mL

**Q.** What about the Cmax [10] of the same molecule?
**A.** 15800 ng/mL

**Q.** And the Tmax [11]?
**A.** 0.34 h

**Q.** And the Tmax [12]?
**A.** 0.27 h

**Q.** What about the Tmax [13] of the same molecule?
**A.** 0.74 h

**Q.** What about the Tmax [14] of the same molecule?
**A.** 0.35 h

**Q.** What about the AUC(0-t) at 24 h [15] of the same molecule?
**A.** 9980 ng·h/mL

**Q.** And the AUC(0-t) at 24 h [16]?
**A.** 16500 ng·h/mL

**Q.** What about the AUC(0-t) at 24 h [17] of the same molecule?
**A.** 37500 ng·h/mL

**Q.** What about the AUC(0-t) at 24 h [18] of the same molecule?
**A.** 72500 ng·h/mL

**Q.** And the half-life [19]?
**A.** 12.4 h

**Q.** What about the half-life [20] of the same molecule?
**A.** 7.13 h

**Q.** And the half-life [21]?
**A.** 12.4 h

**Q.** What about the half-life [22] of the same molecule?
**A.** 11.5 h

**Q.** What about the Vd [23] of the same molecule?
**A.** 3.44 L/kg

**Q.** What about the Vd [24] of the same molecule?
**A.** 3.62 L/kg

**Q.** And the Vd [25]?
**A.** 2.77 L/kg

**Q.** And the Vd [26]?
**A.** 2.62 L/kg

**Q.** What about the fraction unbound [27] of the same molecule?
**A.** 0.15
